Assay results taken from ChEMBL document CHEMBL1140069, “In vitro antifungal activity of polyfunctionalized 2-(hetero)arylquinolines prepared through imino Diels-Alder reactions” (2008).
Converted amounts (≈) assume the structure as drawn.

Key:
Format in all cases: functional
Nannizzia gypsea = experiment: Antifungal activity against Microsporum gypseum C115 after 48 hrs by broth microdilution technique
How it was run: (§1)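 CLSI broth microdilution: M-27 A2 for yeasts and M-38 A for filamentous fungi. Medium is RPMI-1640 buffered to pH 7.0 with MOPS. Compound is diluted twofold from 250 to 0.98, final DMSO ≤2%. Inoculum is 1–5 × 10³ CFU/mL. Plates are incubated at 35 °C in a moist, dark chamber and read visually at 48 h. MIC100 is the lowest concentration giving total growth inhibition versus drug-free control.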

Cryptococcus neoformans [1] = experiment: Antimicrobial activity against Cryptococcus neoformans IM 031631 isolate at 12.5 ug/ml after 48 hrs
How it was run: (§2)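 Percent growth inhibition in 96-well microplates. Compound stocks in DMSO (≤2%) were diluted in RPMI-1640 to final 100–6.25 µg/mL, and 100 µL inoculum was added (final 200 µL). Controls were a growth well (inoculum with matching DMSO, no compound) and a sterility well (no inoculum). Inhibition was calculated against growth and sterility wells.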

Cryptococcus neoformans [2] = experiment: Antimicrobial activity against Cryptococcus neoformans IM 052470 isolate at 12.5 ug/ml after 48 hrs; how it was run: as §2
Cryptococcus neoformans [3] = experiment: Antimicrobial activity against Cryptococcus neoformans IM 031706 isolate at 6.25 ug/ml after 48 hrs; how it was run: as §2
Cryptococcus neoformans [4] = experiment: Antimicrobial activity against Cryptococcus neoformans IM 031706 isolate at 50 ug/ml after 48 hrs; how it was run: as §2
Cryptococcus neoformans [5] = experiment: Antimicrobial activity against Cryptococcus neoformans IM 00319 isolate at 100 ug/ml after 48 hrs; how it was run: as §2
Trichophyton rubrum = experiment: Antifungal activity against Trichophyton rubrum C110 after 48 hrs by broth microdilution technique; conditions: read-out: MIC; how it was run: as §1
Aspergillus fumigatus = experiment: Antifungal activity against Aspergillus fumigatus ATTC 26934 after 48 hrs by broth microdilution technique; how it was run: as §1
[6] = test system: Trichophyton mentagrophytes; experiment: Antifungal activity against Trichophyton mentagrophytes ATCC 9972 after 48 hrs by broth microdilution technique; conditions: ATCC 9972, 48 h; how it was run: as §1
Cryptococcus neoformans [7] = experiment: Antimicrobial activity against Cryptococcus neoformans IM 052470 isolate at 25 ug/ml after 48 hrs; how it was run: as §2
Cryptococcus neoformans [8] = experiment: Antimicrobial activity against Cryptococcus neoformans IM 052470 isolate at 50 ug/ml after 48 hrs; how it was run: as §2
Cryptococcus neoformans [9] = experiment: Antimicrobial activity against Cryptococcus neoformans IM 042074 isolate at 50 ug/ml after 48 hrs; how it was run: as §2
Cryptococcus neoformans [10] = experiment: Antimicrobial activity against Cryptococcus neoformans IM 983040 isolate at 50 ug/ml after 48 hrs
How it was run: (§3)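 Clinical Cryptococcus isolates kept on Sabouraud-dextrose agar slopes; inoculum 1–5 × 10³ CFU/mL. Quinoline DMSO stocks were diluted in RPMI-1640 to final 100–6.25 µg/mL, with DMSO ≤2%. An equal volume of inoculum was added (200 µL per well). Run in triplicate.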

Cryptococcus neoformans [11] = experiment: Antimicrobial activity against Cryptococcus neoformans IM 031631 isolate at 100 ug/ml after 48 hrs; how it was run: as §2
Cryptococcus neoformans [12] = experiment: Antimicrobial activity against Cryptococcus neoformans IM 972751 isolate at 50 ug/ml after 48 hrs; how it was run: as §3
Cryptococcus neoformans [13] = experiment: Antimicrobial activity against Cryptococcus neoformans IM 961951 isolate at 12.5 ug/ml after 48 hrs; how it was run: as §2
Cryptococcus neoformans [14] = experiment: Antimicrobial activity against Cryptococcus neoformans IM 972724 isolate at 100 ug/ml after 48 hrs; how it was run: as §3
Cryptococcus neoformans [15] = experiment: Antimicrobial activity against Cryptococcus neoformans ATCC 32264 at 6.25 ug/ml after 48 hrs; conditions: ATCC 32264, 48 h; how it was run: as §2
Candida albicans [16] = experiment: Antimicrobial activity against Candida albicans ATCC 10231 at 12.5 ug/ml after 24 hrs; conditions: ATCC 10231, 24 h
How it was run: (§4)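 Growth-inhibition microplate test. Strains are grown on Sabouraud-chloramphenicol agar for 48 h at 30 °C, and inoculum is added to RPMI-1640 containing compound at a final 100–6.25, with DMSO ≤2%. Each strain has a growth control (same DMSO, no compound) and a sterility control.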

Cryptococcus neoformans [17] = experiment: Antimicrobial activity against Cryptococcus neoformans IM 052470 isolate at 6.25 ug/ml after 48 hrs; how it was run: as §2
Cryptococcus neoformans [18] = experiment: Antimicrobial activity against Cryptococcus neoformans IM 961951 isolate at 50 ug/ml after 48 hrs; how it was run: as §3
Cryptococcus neoformans [19] = experiment: Antimicrobial activity against Cryptococcus neoformans IM 961951 isolate at 25 ug/ml after 48 hrs; how it was run: as §3
Cryptococcus neoformans [20] = experiment: Antimicrobial activity against Cryptococcus neoformans ATCC 32264 at 12.5 ug/ml after 48 hrs; conditions: ATCC 32264, 48 h; how it was run: as §2
Cryptococcus neoformans [21] = experiment: Antimicrobial activity against Cryptococcus neoformans IM 00319 isolate at 50 ug/ml after 48 hrs; how it was run: as §2
Cryptococcus neoformans [22] = experiment: Antifungal activity against Cryptococcus neoformans ATCC 32264 after 48 hrs by broth microdilution technique; conditions: ATCC 32264, 48 h; how it was run: as §1
Candida albicans [23] = experiment: Antimicrobial activity against Candida albicans ATCC 10231 at 25 ug/ml after 24 hrs; conditions: ATCC 10231, 24 h; how it was run: as §4
Candida albicans [24] = experiment: Antimicrobial activity against Candida albicans ATCC 10231 at 100 ug/ml after 24 hrs; conditions: ATCC 10231, 24 h; how it was run: as §4
Cryptococcus neoformans [25] = experiment: Antimicrobial activity against Cryptococcus neoformans IM 052470 isolate at 100 ug/ml after 48 hrs; how it was run: as §2
Cryptococcus neoformans [26] = experiment: Antimicrobial activity against Cryptococcus neoformans IM 00319 isolate at 25 ug/ml after 48 hrs; how it was run: as §2
Cryptococcus neoformans [27] = experiment: Antimicrobial activity against Cryptococcus neoformans IM 983040 isolate at 6.25 ug/ml after 48 hrs; how it was run: as §3
Cryptococcus neoformans [28] = experiment: Antimicrobial activity against Cryptococcus neoformans IM 031706 isolate at 12.5 ug/ml after 48 hrs; how it was run: as §2
Cryptococcus neoformans [29] = experiment: Antimicrobial activity against Cryptococcus neoformans IM 972724 isolate at 25 ug/ml after 48 hrs; how it was run: as §3
Cryptococcus neoformans [30] = experiment: Antimicrobial activity against Cryptococcus neoformans IM 042074 isolate at 12.5 ug/ml after 48 hrs; how it was run: as §2
Cryptococcus neoformans [31] = experiment: Antimicrobial activity against Cryptococcus neoformans IM 961951 isolate at 100 ug/ml after 48 hrs; how it was run: as §2
Cryptococcus neoformans [32] = experiment: Antimicrobial activity against Cryptococcus neoformans IM 983040 isolate at 25 ug/ml after 48 hrs; how it was run: as §3
Cryptococcus neoformans [33] = experiment: Antimicrobial activity against Cryptococcus neoformans ATCC 32264 at 100 ug/ml after 48 hrs; conditions: ATCC 32264, 48 h; how it was run: as §2
Cryptococcus neoformans [34] = experiment: Antimicrobial activity against Cryptococcus neoformans IM 031706 isolate at 25 ug/ml after 48 hrs; how it was run: as §2
Candida albicans [35] = experiment: Antimicrobial activity against Candida albicans ATCC 10231 at 6.25 ug/ml after 24 hrs; conditions: ATCC 10231, 24 h; how it was run: as §4
Cryptococcus neoformans [36] = experiment: Antimicrobial activity against Cryptococcus neoformans IM 972751 isolate at 6.25 ug/ml after 48 hrs; how it was run: as §3
Cryptococcus neoformans [37] = experiment: Antimicrobial activity against Cryptococcus neoformans IM 972751 isolate at 25 ug/ml after 48 hrs; how it was run: as §3
Candida albicans [38] = experiment: Antimicrobial activity against Candida albicans ATCC 10231 at 50 ug/ml after 24 hrs; conditions: ATCC 10231, 24 h; how it was run: as §4
Cryptococcus neoformans [39] = experiment: Antimicrobial activity against Cryptococcus neoformans IM 961951 isolate at 6.25 ug/ml after 48 hrs; how it was run: as §3
Cryptococcus neoformans [40] = experiment: Antimicrobial activity against Cryptococcus neoformans IM 031706 isolate at 100 ug/ml after 48 hrs; how it was run: as §2

c1ccc(-c2ccc3ccccc3n2)cc1 [2-PHENYLQUINOLINE]
MIC (Nannizzia gypsea): 16 µg/mL (≈ 77.9 µM)
inhibition at 12.5 µg/mL (Cryptococcus neoformans [1]): 5%
inhibition at 12.5 µg/mL (Cryptococcus neoformans [2]): 21%
inhibition at 6.25 µg/mL (Cryptococcus neoformans [3]): 0%
inhibition at 50 µg/mL (Cryptococcus neoformans [4]): 46%
inhibition at 100 µg/mL (Cryptococcus neoformans [5]): 47%
MIC (Trichophyton rubrum): 25 µg/mL (≈ 122 µM)
MIC (Aspergillus fumigatus): > 250 µg/mL
MIC [6]: 25 µg/mL (≈ 122 µM)
inhibition at 25 µg/mL (Cryptococcus neoformans [7]): 35%
inhibition at 50 µg/mL (Cryptococcus neoformans [8]): 76%
inhibition at 50 µg/mL (Cryptococcus neoformans [9]): 77%
inhibition at 50 µg/mL (Cryptococcus neoformans [10]): 29%
inhibition at 100 µg/mL (Cryptococcus neoformans [11]): 74%
inhibition at 50 µg/mL (Cryptococcus neoformans [12]): 54%
inhibition at 12.5 µg/mL (Cryptococcus neoformans [13]): 0%
inhibition at 100 µg/mL (Cryptococcus neoformans [14]): 99%
inhibition at 6.25 µg/mL (Cryptococcus neoformans [15]): 0%
inhibition at 12.5 µg/mL (Candida albicans [16]): 0%
inhibition at 6.25 µg/mL (Cryptococcus neoformans [17]): 0%
inhibition at 50 µg/mL (Cryptococcus neoformans [18]): 32%
inhibition at 25 µg/mL (Cryptococcus neoformans [19]): 10%
inhibition at 12.5 µg/mL (Cryptococcus neoformans [20]): 32%
inhibition at 50 µg/mL (Cryptococcus neoformans [21]): 34%
MIC (Cryptococcus neoformans [22]): 31.2 µg/mL (≈ 152 µM)
inhibition at 25 µg/mL (Candida albicans [23]): 0%
inhibition at 100 µg/mL (Candida albicans [24]): 0%
inhibition at 100 µg/mL (Cryptococcus neoformans [25]): 88%
inhibition at 25 µg/mL (Cryptococcus neoformans [26]): 14%
inhibition at 6.25 µg/mL (Cryptococcus neoformans [27]): 0%
inhibition at 12.5 µg/mL (Cryptococcus neoformans [28]): 0%
inhibition at 25 µg/mL (Cryptococcus neoformans [29]): 35%
inhibition at 12.5 µg/mL (Cryptococcus neoformans [30]): 7%
inhibition at 100 µg/mL (Cryptococcus neoformans [31]): 45%
inhibition at 25 µg/mL (Cryptococcus neoformans [32]): 13%
inhibition at 100 µg/mL (Cryptococcus neoformans [33]): 100%
inhibition at 25 µg/mL (Cryptococcus neoformans [34]): 17%
inhibition at 6.25 µg/mL (Candida albicans [35]): 0%
inhibition at 6.25 µg/mL (Cryptococcus neoformans [36]): 0%
inhibition at 25 µg/mL (Cryptococcus neoformans [37]): 22%
inhibition at 50 µg/mL (Candida albicans [38]): 0%
inhibition at 6.25 µg/mL (Cryptococcus neoformans [39]): 0%
inhibition at 100 µg/mL (Cryptococcus neoformans [40]): 67%

Cc1cc(-c2ccncc2)nc2ccccc12
MIC (Nannizzia gypsea): 25 µg/mL (≈ 113 µM)
inhibition at 12.5 µg/mL (Cryptococcus neoformans [1]): 36%
inhibition at 12.5 µg/mL (Cryptococcus neoformans [2]): 24%
inhibition at 6.25 µg/mL (Cryptococcus neoformans [3]): 21%
inhibition at 50 µg/mL (Cryptococcus neoformans [4]): 69%
inhibition at 100 µg/mL (Cryptococcus neoformans [5]): 92%
MIC (Trichophyton rubrum): 25 µg/mL (≈ 113 µM)
MIC (Aspergillus fumigatus): 50 µg/mL (≈ 227 µM)
MIC [6]: 25 µg/mL (≈ 113 µM)
inhibition at 25 µg/mL (Cryptococcus neoformans [7]): 53%
inhibition at 50 µg/mL (Cryptococcus neoformans [8]): 75%
inhibition at 50 µg/mL (Cryptococcus neoformans [9]): 87%
inhibition at 50 µg/mL (Cryptococcus neoformans [10]): 34%
inhibition at 100 µg/mL (Cryptococcus neoformans [11]): 100%
inhibition at 50 µg/mL (Cryptococcus neoformans [12]): 20%
inhibition at 12.5 µg/mL (Cryptococcus neoformans [13]): 34%
inhibition at 100 µg/mL (Cryptococcus neoformans [14]): 74%
inhibition at 6.25 µg/mL (Cryptococcus neoformans [15]): 83%
inhibition at 12.5 µg/mL (Candida albicans [16]): 41%
inhibition at 6.25 µg/mL (Cryptococcus neoformans [17]): 0%
inhibition at 50 µg/mL (Cryptococcus neoformans [18]): 89%
inhibition at 25 µg/mL (Cryptococcus neoformans [19]): 78%
inhibition at 12.5 µg/mL (Cryptococcus neoformans [20]): 90.5%
inhibition at 50 µg/mL (Cryptococcus neoformans [21]): 80%
MIC (Cryptococcus neoformans [22]): 25 µg/mL (≈ 113 µM)
inhibition at 25 µg/mL (Candida albicans [23]): 63%
inhibition at 100 µg/mL (Candida albicans [24]): 100%
inhibition at 100 µg/mL (Cryptococcus neoformans [25]): 99%
inhibition at 25 µg/mL (Cryptococcus neoformans [26]): 52%
inhibition at 6.25 µg/mL (Cryptococcus neoformans [27]): 0%
inhibition at 12.5 µg/mL (Cryptococcus neoformans [28]): 41%
inhibition at 25 µg/mL (Cryptococcus neoformans [29]): 8%
inhibition at 12.5 µg/mL (Cryptococcus neoformans [30]): 76%
inhibition at 100 µg/mL (Cryptococcus neoformans [31]): 97%
inhibition at 25 µg/mL (Cryptococcus neoformans [32]): 12%
inhibition at 100 µg/mL (Cryptococcus neoformans [33]): 100%
inhibition at 25 µg/mL (Cryptococcus neoformans [34]): 57%
inhibition at 6.25 µg/mL (Candida albicans [35]): 19%
inhibition at 6.25 µg/mL (Cryptococcus neoformans [36]): 0%
inhibition at 25 µg/mL (Cryptococcus neoformans [37]): 9%
inhibition at 50 µg/mL (Candida albicans [38]): 73%
inhibition at 6.25 µg/mL (Cryptococcus neoformans [39]): 4%
inhibition at 100 µg/mL (Cryptococcus neoformans [40]): 100%
